Screening results from PubChem BioAssay.
Dynein cargo inh: dynein cargo transport inhibition | 3617.4 mouse cells, GR-EGFP nuclear translocation imaging; test concentration mostly 20 µM; stimulated with dexamethasone, 1 µM; hits give low values | z-score, hits read low | hit rate 0.47% among 220,000;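 active = plate z-score of nuclear minus cytoplasmic receptor signal below a set negative limit, without overly bright fluorescence or cell loss, cut at about -3.5 in these data, passing the limit was not always enough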;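 also: z-score of nuclear minus cytoplasmic ring GR-EGFP intensity difference per well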
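Medium: Induction medium lacking tetracycline, stripped serum | Probe or stimulus: 1.0 µM final dexamethasone stimulus | Schedule: 48 h induction, then 1 h compound, then 30 min agonist, 37 °C | Signal: Automated 10x imaging of fixed Hoechst-stained cells | Evaluation: Per-cell GR-EGFP intensity, nucleus versus surrounding cytoplasmic ring, well-averaged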
Autophagy HCS: autophagy modulation, high-content screen | AID 463193 | MEF GFP-LC3 puncta imaging; test concentration mostly 10 µM | hit rate 0.98% among 190,000 | calls only at 10 µM (by protocol);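 active = percentage of spot-positive cells more than 3 SD above its plate mean, without a fluorescence outlier flag or 80% toxicity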;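 also: spot-positive cell cutoff set from DMSO-treated cells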
Mdm2 ligase inh: inhibitors of human Mdm2 E3 ubiquitin ligase | Q00987 | cell-based MDM2 ubiquitination luciferase reporter, 2 h; 0 = plate control, 100 = twice control, blank-subtracted | signal enhancement, % at 5 µM | hit rate 0.11% among 210,000;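 active = signal enhancement of 30% or more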;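 also: luminescence tracks abundance of the self-degrading MDM2-luciferase fusion protein; higher signal means inhibition of MDM2 E3 ligase activity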
Target sequence (Q00987 whole entry, looked up, the tested form may be a part): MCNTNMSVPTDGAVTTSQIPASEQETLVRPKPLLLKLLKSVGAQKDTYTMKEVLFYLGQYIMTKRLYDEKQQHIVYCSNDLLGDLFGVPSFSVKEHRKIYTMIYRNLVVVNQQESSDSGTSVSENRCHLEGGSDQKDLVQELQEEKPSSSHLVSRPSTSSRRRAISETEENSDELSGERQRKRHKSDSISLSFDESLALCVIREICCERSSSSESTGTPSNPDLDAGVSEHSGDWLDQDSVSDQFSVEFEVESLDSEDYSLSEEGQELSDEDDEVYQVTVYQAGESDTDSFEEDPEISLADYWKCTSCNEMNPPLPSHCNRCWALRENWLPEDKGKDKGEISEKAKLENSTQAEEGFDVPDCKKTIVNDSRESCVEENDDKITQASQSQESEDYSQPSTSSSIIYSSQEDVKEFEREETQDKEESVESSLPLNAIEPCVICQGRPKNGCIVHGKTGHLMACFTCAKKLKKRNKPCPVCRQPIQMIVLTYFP
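System: stable MDM2–luciferase fusion reporter cells / Input: 2000 cells seeded into each well / Schedule: 4 h settle plus 2 h compound, 37 °C / Compound: single-point 5 µM / Buffer or medium: cells held in DMEM / Benchmarks: control and blank well means / Evaluation: percent signal gain over controls, blank-subtracted / Measured by: luciferase luminescence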
L929 necroptosis: blocks zVAD induced death of L929 cells; L929 zVAD necroptosis rescue, ATP luminescence, 24 h; with zVAD 60 µM; viability rescue, % at 10 µM; hit rate 0.38% among 220,000;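 active = activation, scaled between plate controls, above about 75%, limit read from the data; inactive = activation under that limit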;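 also: 0% = zVAD with DMSO and 100% = DMSO alone without zVAD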
TNF necrop inh: blocks TNF-alpha induced death of Jurkat FADD-/- cells; Jurkat FADD-/- TNF necroptosis rescue, ATP luminescence, 24 h; 0 = TNF only, 100 = no-TNF cells; activation (protection from cell death), % at 10 µM; hit rate 0.068% among 220,000; AID 463075;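 active = activation, meaning protection from cell death, of at least 50% relative to plate controls; inactive = activation below 50%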;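 also: necroptosis triggered by 40 ng/mL TNF-alpha added together with compound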
Hck-Nef inh: human Hck-Nef kinase inhibition | P08631 | Recombinant Hck-YEEI plus Nef, Z-Lyte FRET kinase assay | inhibition, % at 20 µM | hit rate 0.68% among 220,000 | AID 463187;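 active = Hck-Nef kinase inhibition above about 50%, limit read from the data; inactive = inhibition below that limit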;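 also: 0% = DMSO with Hck plus Nef and 100% = Hck alone without Nef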
Numbers without * were called inactive; i = inactive; . = no result given; + = active, no number. An excerpt weighted towards active compounds, which were near 2.4% of everything screened.

SMILES	Dynein cargo inh	Autophagy HCS	Mdm2 ligase inh	L929 necroptosis	TNF necrop inh	Hck-Nef inh
CC(=O)NS(=O)(=O)c1ccc(NC(=O)c2cc(-c3ccc(C)cc3)nc3ccccc23)cc1	0.11	i	-16	1	1	1
COc1ccc(-c2cc(C(F)F)n3ncc(C(=O)Nc4ccc(C(=O)N5CCOCC5)cc4)c3n2)cc1	1.6	+	-15	2	-1	23
COC(=O)c1ccccc1NC(=O)Nc1ccc(Br)cn1	-1.7	i	1	-1	1	21
COc1ccc(CC(NC(C)=O)C(=O)NC2CCN(S(=O)(=O)c3ccccc3)CC2)cc1OC (configuration not stated)	-0.37	i	-3	0	-2	-1
CCCN(CCC)CCNc1c(NC2CCN(C(=O)OCC)CC2)c(=O)c1=O	-0.73	i	48*	4	0	1
CCOC(=O)/C=c1\s/c(=C\c2ccc3cc(OC)ccc3c2)c(=O)n1CC(=O)NCC1CCCO1 (configuration not stated)	1.9	+	16	3	-1	2
CCOC(=O)c1cc(-c2ccccc2)sc1NC(=S)Nc1cc(C)ccn1	3	+	-13	0	0	-1
CC1(C)Oc2ccc(NC(=O)C3COc4ccccc4O3)cc2O1 (configuration not stated)	-1.5	i	-77	3	2	3
O=C(NCCc1ccc(Cl)cc1)Nc1ccc(Cl)cc1	0.67	.	-10	49	7	-1
COc1ccc(N=c2ssnc2Cl)cc1	-3.8*	i	0	0	-3	-1
CC(C)CCNC(=O)c1ccc(Cl)c(NC(=O)Cc2ccccc2)c1	0.33	i	6	0	1	0
CCOC(=O)C1=C(C)NC2=C(C(=O)CC(c3cccs3)C2)C1c1cccs1 (configuration not stated)	0.57	+	.	-1	-15	-9
COc1cccc(S(=O)(=O)NCc2ccc(C(=O)Nc3ccc(Cl)c(Cl)c3)cc2)c1	0.13	i	-4	-1	0	20
Cc1[nH]c(=O)c(C(=O)/C=C/c2ccccc2F)c2c1CCCC2	-3.3	i	-9	92*	-21	3
CC1=C(C#N)C(=O)N(C2CCS(=O)(=O)C2)C(=O)/C1=C\c1ccco1 (configuration not stated)	1	.	-14	0	-3	100*
Cc1ccc(N=Cc2c(O)n(-c3ccc4c(c3)OCO4)c(=O)c3ccccc23)cc1	0.48	+	-14	-1	-5	1
O=C1N/C(=N\N=C\c2cccnc2)SC1Cc1ccc(SC(F)F)cc1 (configuration not stated)	-0.66	i	-16	17	-12	7
Cc1cccc2cc(C#N)c(SCCN3CCCCC3)nc12	-1.5	+	.	4	-3	1
CSc1nc2ccccc2cc1/C=C(\C#N)c1ccc(Cl)c(Cl)c1	-6.7	+	-7	0	-3	0
COc1ccc(NC(=O)c2cc(C)n(Cc3cccs3)c2C)cc1	-0.76	.	-18	1	-1	5
Cc1cccc(-n2c(O)c(C=Nc3ccc(O)cc3)c3ccccc3c2=O)n1	-1.1	i	-15	.	-4	-3
Cc1cc(C)c2c(CC(=O)O)c(C)[nH]c2c1	1.8	i	-6	-1	0	12
Clc1ccccc1/C=N/NC1=Nc2cccc3cccc1c23	-1.5	+	346*	1	1	9
O=C(CN1CCN(C(c2ccccc2)c2ccccc2)CC1)N1N=CCC1c1ccccc1 (configuration not stated)	-0.24	.	-7	0	68*	3
COc1cc2c3nnc(-c4ccc(F)cc4)c-3cn(Cc3ccccc3)c2cc1OC	-0.76	+	-31	1	-7	4
SMILES	Dynein cargo inh	Autophagy HCS	Mdm2 ligase inh	L929 necroptosis	TNF necrop inh	Hck-Nef inh
CCS(=O)(=O)C1=NN2C(=N)/C(=C\c3ccc(SCc4ccco4)o3)C(=O)N=C2S1	0.3	i	-1	1	0	64*
CN(C)N1C(N)=C(C#N)C(c2cccc3ccccc23)C2=C1CC(c1ccccc1)CC2=O (configuration not stated)	-0.82	i	-7	1	-6	5
CC1(C)CC(=O)C(C=NCCCn2ccnc2)=C(O)C1	-0.6	i	0	0	-1	2
Cc1cc(/C=N/Nc2ncnc(N)c2[N+](=O)[O-])c(C)n1-c1ccccc1	0.22	.	.	-1	-5	28
O=[N+]([O-])c1ccc(-c2ccc(/C=N/Nc3nc(NCc4ccccc4)nc(N4CCOCC4)n3)o2)cc1	-1.4	+	-14	7	-6	-6
Cc1ccccc1OCC(O)Cn1nnc2ccccc21 (configuration not stated)	0.011	+	-1	-1	-1	7
Cc1cccc2cc(CN(Cc3ccco3)S(=O)(=O)c3ccc4c(c3)OCCO4)c(=O)[nH]c12	-0.046	+	3	0	-6	0
Cc1cccc(C)c1NC(=O)CN(C)C(=O)C(c1ccccc1)c1ccccc1	0.35	i	-3	0	0	2
Nc1c(C(=O)NCCN2CCOCC2)c2nc3ccccc3nc2n1-c1ccc2c(c1)OCO2	0.72	+	3	12	-4	29
CC(=O)c1ccc(N2CCN(CC(O)COCc3ccco3)CC2)cc1 (configuration not stated)	0.11	i	1	0	0	4
Cc1ccc(NC(=O)CN2C(=O)/C(=C3\SC(=S)N(C4CCS(=O)(=O)C4)C3=O)c3ccccc32)cc1 (configuration not stated)	-0.1	i	-16	3	-10	97*
CCN(CC)c1ccc(/C=N\NC(=O)c2cccc3cc[nH]c23)cc1	-0.33	.	-1	0	-15	-8
CCOc1ccccc1C(=O)N[C@H](C(=O)NCc1ccccc1)C(C)C	-0.58	i	-17	2	0	11
CCCCCCC(C)n1[nH]c(=O)cc1N (configuration not stated)	-0.62	.	10	0	-1	12
CCc1ccc(NC(=O)c2noc3c2CCCCC3)cc1	0.94	i	-15	6	4	-3
Cc1cccc(N2CCN(C(=O)C3CCN(S(=O)(=O)N4CCOCC4)CC3)CC2)c1C	-0.18	i	-3	0	-3	20
NCC(O)(c1ccc(Cl)cc1)c1ccc(Cl)cc1	0.16	+	-29	38	14	23
C/C(=C\C(=O)c1ccc(Cl)cc1)Nc1ccc(N2CCOCC2)cc1	-0.47	+	2	1	2	9
Cc1ccc(S(=O)(=O)c2cc3ccccc3oc2=Nc2ccc3c(c2)OCO3)cc1	1.6	+	-4	0	-4	-1
Cc1ccc(-c2csc3ncnc(SCC(=O)Nc4nnc(C)s4)c23)cc1	-0.17	i	1	1	-1	0
COc1ccc(C(=O)NCCCc2nc3ccccc3n2Cc2ccccc2C)cc1OC	0.058	+	.	-1	-2	-3
